High-throughput results (PubChem)
Rows were chosen to be rich in hits. Some 1.7% of all compounds tested hit in one or more screens of this group.
Vif inh: HIV Vif inhibition | HEK293T cells, Vif self-association by quenched fluorescence, imaging, 24 h | inhibition, % at 7.49 µM | 340,000 compounds, 0.35% hits | AID 602346; in the data active = inhibition above about 50%, passing the limit was not always enough; inconclusive = no clear call, values can overlap the other calls; inactive = below about 31%
Runt-SMMHC FRET: Runt domain-CBFb-SMMHC interaction inhibition. Cerulean-Runt/Venus-CBFb-SMMHC FRET ratio 530/480, 1 h. 220,000 compounds, 0.74% hits. Q01196+Q13951. inhibition, % at 20 µM;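 active = mean inhibition across duplicate retests at 20 µM reaching about 50%, limit read from the data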;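 note: 0% = DMSO wells and 100% = wells with excess untagged CBFb-SMMHC; inhibitors lower the FRET ratio by blocking Runt binding to CBFb-SMMHC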
Rce1 inhib: blocks yeast Ras-converting enzyme; Q03530; yeast membranes, quenched prenylated peptide cleavage fluorescence; calls only; 290,000 compounds, 0.27% hits; AID 2563;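 active = fall in fluorescence gain of 50% or more versus controls, with final raw signal at or below 3038400; inconclusive = same 50% fall but final raw signal above 3038400; inactive = fall in fluorescence gain under 50%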;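 note: plate controls were neutral control wells for no effect and wells lacking membranes for full effect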
Runt-CBFb FRET: blocks binding of human RUNX1 Runt domain to CBFb; Q01196+Q13951; Cerulean-Runt/Venus-CBFb FRET ratio 530/480, 1 h; inhibition, % at 20 µM; 220,000 compounds, 0.46% hits; AID 1496;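 active = inhibition over about 50% at 20 µM in the single-dose screen, limit read from the data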;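 note: 0% = DMSO wells and 100% = excess unlabeled CBFb competitor control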
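Doses: 20 µM compound in 1% DMSO | Material: Cerulean-labeled Runt domain protein | Amount: Each fluorescent fusion protein 100 nM | Schedule: Two 1 h room-temperature incubations shielded from light | Measured by: FRET fluorescence | Evaluation: Loss of energy transfer signal | Controls: Unlabeled CBFb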
RanGTP-Impb inh: inhibitors of RanGTP-importin-beta interaction, primary screen, biochemical, FRET, CFP-Ran, YFP-importin-beta, homogeneous; 300,000 compounds, 1.1% hits; inhibition, % (no concentration beside the values); AID 2216; cell-free CFP-Ran/YFP-importin-beta FRET ratio;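 active = more than half of the replicate wells show a fall in the fluorescence ratio signal beyond about 16%, limit read from the data, passing the limit was not always enough; inconclusive = exactly half of the replicate wells pass the set limit; inactive = fewer than half of replicates pass the limit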;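 note: 0% = DMSO wells and 100% = Ran loaded with GDP instead of GTP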
Active calls of the source: *; i = inactive; ? = inconclusive; · = no result given; + = active, no number.

SMILES	Vif inh	Runt-SMMHC FRET	Rce1 inhib	Runt-CBFb FRET	RanGTP-Impb inh
CCCCCCSc1cc(-c2nc3cc(C)ccn3c2NCCCC)ccc1OC	-9.5	·	+	·	4.5
Cc1cccc2cc(C#N)c(N3CCOCC3)nc12	-10.3	·	i	·	12.9
CCOC(=O)c1cc2c(=O)n3cccc(C)c3nc2n(CCCOC)c1=NC(=O)c1cccnc1	·	12.4	i	110.4*	128.6*
Cc1ccc(NC(=O)Cn2c(O)c(N=NC(N)=S)c3ccccc32)cc1	66.0*	·	i	·	-1.8
COCCn1c(=N)c(S(=O)(=O)c2ccc(F)cc2)cc2c(=O)n3cccc(C)c3nc21	21.8	·	i	·	-2.7
CCCN(CCC)CCNC(=O)c1cc2c(-c3ccc(Cl)cc3)nn(C)c2s1	-4.4	·	+	·	-3.3
CC(OC(=O)c1c[nH]c2ccccc12)C(=O)N1CCCC1 (stereo unspecified)	63.8*	·	·	·	·
COc1ccc(OC)c(Nc2cc3ccccc3c(=O)[nH]2)c1	-1.8	·	i	·	?
Nc1ccc(Sc2ccccc2)nc1	-3.7	·	i	·	-2.6
Oc1ccc(-c2csc(-c3ccccc3)n2)cc1O	·	52.3*	i	37.0	-4.4
COc1ccc(C(=O)N=c2c(C#N)cc3c(=O)n4cccc(C)c4nc3n2Cc2ccco2)cc1	·	·	i	69.9*	78.2*
CC1(C)CC(=O)C/C(=N\NC(=O)C2CC2c2ccccc2)C1 (stereo unspecified)	2.5	0.6	i	2.2	-0.3
CCCCNc1c(-c2ccc(OC)c(Sc3ccc(OC)cc3)c2)nc2cnccn12	60.7*	·	·	·	·
CCCCNC(=S)N=Nc1c(O)n(Cc2ccccc2)c2ccccc12	6.3	-1.2	+	-1.5	-4.8
Cc1ccc2nc(NC(=O)C3CCCN(S(=O)(=O)c4cnc[nH]4)C3)sc2c1 (stereo unspecified)	8.0	-4.6	i	-1.1	-3.3
CC(Sc1nc(N)cc(=O)[nH]1)C(=O)Nc1sc2c(c1C#N)CCCC2 (stereo unspecified)	-20.4	-2.7	·	-1.2	-2.9
c1ccc2c(N3CCCCC3)nc(N3CCCCC3)nc2c1	0.2	-6.8	i	-0.9	5.7
COc1ccccc1CNC(=O)c1ccncc1	7.8	·	i	·	23.3*
CC(NC(=O)/C=C/c1ccccc1[N+](=O)[O-])C1CC2CCC1C2 (stereo unspecified)	14.8	·	i	·	-0.1
CCCCC(=O)Nc1nn(CC)c2nc3c(C)cccc3cc12	-2.9	·	i	·	36.8*
CC(=O)N1CC=C2C(C#N)=C(N)C(C#N)(C#N)C(CCc3ccccc3)C2C1 (stereo unspecified)	2.3	13.8	i	7.6	5.0
O=[N+]([O-])c1ccc(-c2cn3nc(-c4ccccc4)c(-c4ccccc4)nc3n2)cc1	-0.3	81.0	i	-129.7	42.0*
CSc1ncccc1C(=O)OCC(=O)Nc1ccc(C)c(S(=O)(=O)N2CCOCC2)c1	-9.8	·	·	·	·
Cc1ccc(NC2=CC(=O)CC(c3ccc(Cl)cc3)C2)cc1 (stereo unspecified)	-0.1	0.5	i	0.1	34.8*
NC(=O)c1nsc(C(=O)N(Cc2ccco2)C(C(=O)NCc2ccc(F)cc2)c2ccc(O)cc2)c1N (stereo unspecified)	-12.2	·	i	·	0.0
SMILES	Vif inh	Runt-SMMHC FRET	Rce1 inhib	Runt-CBFb FRET	RanGTP-Impb inh
Cn1c(=O)c(/C=C/c2ccc(F)cc2)nc2ccccc21	1.8	38.4	i	-8.3	52.9*
COc1ccc2nc(N3CCCCC3)c(C#N)cc2c1	0.7	41.0	i	74.4*	30.6*
CCN1CCN(c2cc(=O)n(C3CCCCC3)c(=O)[nH]2)CC1	-4.4	-0.2	i	0.7	?
C=CCNC(=O)c1cc2c(=O)n3cc(C)ccc3nc2nc1NCC1CCCO1 (stereo unspecified)	·	59.6*	+	18.8	179.3*
Cc1cccn2c(=O)c3cc(C#N)c(=O)n(CC4CCCO4)c3nc12 (stereo unspecified)	·	60.4*	·	21.6	·
NNC(=O)CN(CCc1ccccc1)S(=O)(=O)c1ccc(Cl)cc1	-7.1	2.9	i	0.9	-1.3
NC1=C(c2ccc([N+](=O)[O-])cc2)C(=O)CO1	0.7	-2.8	i	3.0	-0.2
